We go through two molecules from PMC3190289 (Clinical and Experimental Gastroenterology, 2011).

For data set [1] the following is noted: cited from earlier work.
Data set [2] is described as follows: Safety analysis: treatment-emergent adverse events after single doses. The format is in vivo, human. Particulars: healthy subjects; for Incidence of treatment-emergent adverse events: single-dose administration. In outline:
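Open-label two-period crossover in 44 subjects aged 20–54. Each period gave one oral dose after an overnight fast of at least 8 h, with a 60-min postdose fast; washout at least 7 days. All dosed subjects were analysed. A treatment-emergent AE started or worsened after first dose and within 30 days of last dose. Terms were coded to MedDRA 13.1 system organ class and preferred term; the investigator judged relatedness. Results were summarised descriptively per regimen.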

The subject of another data set is intragastric pH. Particulars: cited from earlier work.
A short description of data set [3]: Plasma pharmacokinetics after single oral doses in healthy subjects. The format is in vivo, human. Conditions: for Subjects with detectable plasma concentrations: single oral dose; for AUC values in CYP2C19 poor metabolizers relative to overall means: two CYP2C19 poor metabolizer subjects.
[4] abbreviates: postdose, single dose 60 mg, healthy subjects.

Like-named read-outs stand apart in the source and are kept apart here.

Take `Cc1c(OCC(F)(F)F)ccnc1C[S@@+]([O-])c1nc2ccccc2[nH]1` [dexlansoprazole]: the “Time of first peak of plasma concentration-time profile” value in data set [1] (after administration) was 1 to 2 h. Moreover, the Half-life in data set [1] was 1 to 2 h. In data set [1] (postdose), the “Time of second peak of plasma concentration-time profile” value was 4 to 5 h. In data set [2] (single dose), the “Adverse events considered related to the study drug by the investigator” value is recorded as “only one adverse event (nausea)”, the Incidence of flatulence is on record as 5%, the Incidence of headache was found to be 9% and the “Incidence of joint injury” value was 5%. In addition, the “Incidence of treatment-emergent adverse events” value in data set [2] turned out to be 21%. Also, the “Percentage of time with intragastric pH > 4” value with intragastric pH (0–24 hours after the same dose (60 mg)) is recorded as “approximately 60%”. Further, the “Subjects with detectable plasma concentrations” value in data set [3] (12 hours postdose) is 100%. The “Subjects with detectable plasma concentrations” value in data set [3] (16 hours postdose) is 88%. Besides, the “Subjects with detectable plasma concentrations” value in data set [3] (24 hours postdose) is listed as 63%. Moreover, in data set [3] (setting [4]), the “Time of first peak of mean plasma concentration-time curve” value is “approximately 2 hours” and the “Time of second peak of mean plasma concentration-time curve” value is around 5 h. The “AUC values in CYP2C19 poor metabolizers relative to overall means” value in data set [3] is reported as “substantially higher”.
On to `COc1ccc2nc([S@@+]([O-])Cc3ncc(C)c(OC)c3C)[nH]c2c1` [esomeprazole], for which, in data set [1] (after five days of once-daily dosing), the “Increase in bioavailability at steady state” value was around 2.5 fold. For the same molecule, the “Time of maximum plasma concentrations” value in data set [1] (postdose) is “approximately 1.6 hours”. The “Adverse events reported by two or more subjects” value in data set [2] (single dose) is reported as “No adverse event”. In data set [2], the “Incidence of treatment-emergent adverse events” value is on record as 14%. The “Percentage of time with intragastric pH > 4” value in the data set on intragastric pH (0–24 hours after the same dose (40 mg), ref 10) was 54%; in the data set on intragastric pH (0–24 hours after the same dose (40 mg), ref 12) it was 52%. For the same molecule, the “Subjects with detectable plasma concentrations” value came out at 80% in data set [3] (12 hours postdose), 39% in data set [3] (16 hours postdose) and 9% in data set [3] (24 hours postdose). Besides, the “AUC values in CYP2C19 poor metabolizers relative to overall means” value in data set [3] was “substantially higher”.
